This is an account of results in ChEMBL document CHEMBL1165965, “Synthesis and structure-activity relationships of 1,2,3,4-tetrahydropyrido[2,3-b]pyrazines as potent and selective inhibitors of the anaplastic lymphoma kinase” (Bioorg Med Chem, 2010).

The structures appear in SMILES notation. Where only a bound is given, the exact number is not on record here.

Experiment [1] has as its target Serine/threonine-protein kinase MARK1 (Homo sapiens) (UniProt Q9P0L2). The experiment in a line: Inhibition of MARK1 at 1 uM. An outline of the steps:
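Kinase-panel screen using KINOMEscan technology, with 250–400 kinases per panel. Each compound was tested at a single concentration, and inhibition of each kinase was recorded. Selectivity was summarised as S(90), the fraction of kinases inhibited by more than 90%.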

Experiment [2] deals with T1, Serine/threonine-protein kinase 4 (Homo sapiens) (UniProt Q13043).
T1 sequence (whole entry): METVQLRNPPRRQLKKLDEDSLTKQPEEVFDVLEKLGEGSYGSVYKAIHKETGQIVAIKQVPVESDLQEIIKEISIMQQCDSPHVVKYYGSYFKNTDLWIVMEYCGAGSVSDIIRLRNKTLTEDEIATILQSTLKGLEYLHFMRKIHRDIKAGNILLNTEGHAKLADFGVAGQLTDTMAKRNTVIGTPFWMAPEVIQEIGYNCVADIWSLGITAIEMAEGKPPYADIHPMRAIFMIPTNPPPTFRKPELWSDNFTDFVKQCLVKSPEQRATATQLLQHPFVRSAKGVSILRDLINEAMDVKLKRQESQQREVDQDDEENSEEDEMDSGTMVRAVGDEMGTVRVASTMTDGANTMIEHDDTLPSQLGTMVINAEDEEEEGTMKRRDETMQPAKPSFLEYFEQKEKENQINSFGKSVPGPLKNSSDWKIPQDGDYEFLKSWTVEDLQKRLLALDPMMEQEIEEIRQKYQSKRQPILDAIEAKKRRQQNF
The experiment in a line: Inhibition of MST1 at 1 uM.

For experiment [3], the target named is Myosin light chain kinase, smooth muscle (Homo sapiens) (UniProt Q15746). Kind of experiment: Inhibition of MYLK at 1 uM.
Chain of Myosin light chain kinase, smooth muscle (Homo sapiens) (Q15746 whole entry): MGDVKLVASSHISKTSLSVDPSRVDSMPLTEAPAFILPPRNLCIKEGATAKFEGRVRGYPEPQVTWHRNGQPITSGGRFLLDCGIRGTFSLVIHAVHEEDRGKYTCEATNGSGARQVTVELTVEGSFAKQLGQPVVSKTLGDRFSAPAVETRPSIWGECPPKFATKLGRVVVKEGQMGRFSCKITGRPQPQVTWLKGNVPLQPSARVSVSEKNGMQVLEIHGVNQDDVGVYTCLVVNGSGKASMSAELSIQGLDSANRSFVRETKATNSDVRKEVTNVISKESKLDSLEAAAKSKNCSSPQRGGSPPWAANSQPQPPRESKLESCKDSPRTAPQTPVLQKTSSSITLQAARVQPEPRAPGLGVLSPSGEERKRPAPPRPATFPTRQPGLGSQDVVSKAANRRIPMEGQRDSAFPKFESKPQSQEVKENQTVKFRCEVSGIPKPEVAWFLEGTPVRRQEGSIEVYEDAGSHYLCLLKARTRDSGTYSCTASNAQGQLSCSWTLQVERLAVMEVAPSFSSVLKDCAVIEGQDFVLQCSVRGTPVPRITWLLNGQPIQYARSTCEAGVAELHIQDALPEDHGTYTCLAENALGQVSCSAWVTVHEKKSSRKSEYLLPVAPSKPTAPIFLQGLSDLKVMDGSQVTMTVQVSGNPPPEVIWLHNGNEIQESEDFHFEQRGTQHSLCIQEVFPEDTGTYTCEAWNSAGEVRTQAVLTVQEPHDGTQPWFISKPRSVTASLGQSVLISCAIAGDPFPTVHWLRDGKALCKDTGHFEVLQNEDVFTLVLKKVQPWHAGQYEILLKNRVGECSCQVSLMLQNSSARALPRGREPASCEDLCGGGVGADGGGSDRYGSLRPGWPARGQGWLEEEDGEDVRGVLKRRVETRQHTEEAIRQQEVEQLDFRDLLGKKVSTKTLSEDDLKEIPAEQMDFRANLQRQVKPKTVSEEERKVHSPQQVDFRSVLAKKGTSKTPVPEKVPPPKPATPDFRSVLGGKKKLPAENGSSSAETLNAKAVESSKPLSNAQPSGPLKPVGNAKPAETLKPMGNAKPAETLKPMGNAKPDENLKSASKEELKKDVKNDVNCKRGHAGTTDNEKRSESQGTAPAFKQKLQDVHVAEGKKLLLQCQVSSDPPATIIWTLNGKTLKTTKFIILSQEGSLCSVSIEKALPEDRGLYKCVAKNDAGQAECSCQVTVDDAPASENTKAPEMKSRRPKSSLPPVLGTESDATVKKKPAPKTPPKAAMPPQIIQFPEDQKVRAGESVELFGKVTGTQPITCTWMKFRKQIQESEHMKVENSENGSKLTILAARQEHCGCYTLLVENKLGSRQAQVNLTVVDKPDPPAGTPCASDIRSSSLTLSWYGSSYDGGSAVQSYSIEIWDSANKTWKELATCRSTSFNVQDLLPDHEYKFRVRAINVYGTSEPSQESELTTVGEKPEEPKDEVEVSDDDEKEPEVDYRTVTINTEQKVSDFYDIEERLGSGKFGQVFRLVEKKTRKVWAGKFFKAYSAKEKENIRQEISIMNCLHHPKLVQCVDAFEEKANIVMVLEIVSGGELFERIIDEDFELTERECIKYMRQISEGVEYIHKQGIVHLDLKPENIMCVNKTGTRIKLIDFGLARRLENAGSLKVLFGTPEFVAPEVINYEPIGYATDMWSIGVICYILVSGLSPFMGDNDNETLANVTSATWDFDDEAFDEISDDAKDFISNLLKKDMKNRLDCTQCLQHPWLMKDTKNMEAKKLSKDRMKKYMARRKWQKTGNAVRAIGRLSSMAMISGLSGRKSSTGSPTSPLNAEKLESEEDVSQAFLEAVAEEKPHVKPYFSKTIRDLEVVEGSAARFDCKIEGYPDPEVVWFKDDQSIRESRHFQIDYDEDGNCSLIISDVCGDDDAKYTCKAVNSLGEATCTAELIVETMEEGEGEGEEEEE
For experiment [4], the target named is Tyrosine-protein kinase Srms (Homo sapiens) (UniProt Q9H3Y6). Kind of experiment: Inhibition of SRMS at 1 uM.
Chain of Tyrosine-protein kinase Srms (Homo sapiens) (Q9H3Y6 whole entry): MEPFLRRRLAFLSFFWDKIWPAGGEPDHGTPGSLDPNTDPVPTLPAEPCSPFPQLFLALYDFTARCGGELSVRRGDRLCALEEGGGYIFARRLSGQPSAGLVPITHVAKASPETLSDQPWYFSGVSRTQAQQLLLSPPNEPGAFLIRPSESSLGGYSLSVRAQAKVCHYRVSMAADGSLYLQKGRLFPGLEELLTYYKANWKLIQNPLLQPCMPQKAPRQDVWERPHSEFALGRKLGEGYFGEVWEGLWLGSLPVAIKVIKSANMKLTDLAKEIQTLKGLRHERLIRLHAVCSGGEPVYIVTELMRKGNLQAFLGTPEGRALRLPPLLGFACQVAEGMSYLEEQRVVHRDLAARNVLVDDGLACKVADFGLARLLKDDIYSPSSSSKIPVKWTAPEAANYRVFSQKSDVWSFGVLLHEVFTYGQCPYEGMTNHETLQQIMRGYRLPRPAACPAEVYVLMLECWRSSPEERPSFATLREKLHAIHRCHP
Experiment [5] deals with T2, NUAK family SNF1-like kinase 1 (Homo sapiens) (UniProt O60285).
T2 sequence (whole entry): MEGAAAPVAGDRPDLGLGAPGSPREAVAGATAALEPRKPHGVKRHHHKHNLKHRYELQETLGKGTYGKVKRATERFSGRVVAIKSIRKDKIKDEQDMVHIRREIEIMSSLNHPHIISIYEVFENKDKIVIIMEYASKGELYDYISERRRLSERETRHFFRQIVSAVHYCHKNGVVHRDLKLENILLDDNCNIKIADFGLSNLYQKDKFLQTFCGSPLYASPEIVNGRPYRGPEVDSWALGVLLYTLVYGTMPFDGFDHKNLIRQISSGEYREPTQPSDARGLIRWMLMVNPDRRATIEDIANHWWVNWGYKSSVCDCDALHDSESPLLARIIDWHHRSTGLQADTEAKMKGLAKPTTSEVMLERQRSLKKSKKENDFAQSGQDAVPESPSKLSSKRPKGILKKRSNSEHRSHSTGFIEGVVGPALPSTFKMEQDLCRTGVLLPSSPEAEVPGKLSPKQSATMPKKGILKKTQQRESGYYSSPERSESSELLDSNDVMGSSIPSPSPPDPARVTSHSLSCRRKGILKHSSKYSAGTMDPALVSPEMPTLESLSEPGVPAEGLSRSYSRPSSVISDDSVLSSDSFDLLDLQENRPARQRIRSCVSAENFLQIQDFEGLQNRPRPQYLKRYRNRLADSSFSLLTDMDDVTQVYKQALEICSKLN
The experiment in a line: Inhibition of ARK5 at 1 uM.

The target in experiment [6] is T3, Aurora kinase A (Homo sapiens) (UniProt O14965).
T3 sequence (whole entry): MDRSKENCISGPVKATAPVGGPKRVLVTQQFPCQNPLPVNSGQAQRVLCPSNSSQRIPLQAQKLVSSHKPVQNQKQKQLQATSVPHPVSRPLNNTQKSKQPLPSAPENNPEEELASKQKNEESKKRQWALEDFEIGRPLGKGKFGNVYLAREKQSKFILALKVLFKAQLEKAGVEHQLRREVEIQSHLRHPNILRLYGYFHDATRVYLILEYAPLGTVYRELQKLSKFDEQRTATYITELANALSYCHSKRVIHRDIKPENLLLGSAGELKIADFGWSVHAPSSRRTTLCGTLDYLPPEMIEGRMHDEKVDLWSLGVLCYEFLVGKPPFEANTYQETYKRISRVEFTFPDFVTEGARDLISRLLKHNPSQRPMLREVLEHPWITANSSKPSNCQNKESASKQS
The experiment in a line: Inhibition of AURKA at 1 uM. An outline of the steps:
(§1)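 Ambit KINOMEscan screen at a single concentration across a 250–400 kinase panel, recorded as percent inhibition. Selectivity was expressed as S(90), the fraction of kinases inhibited >90%.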

Experiment [7] has as its target Calcium/calmodulin-dependent protein kinase kinase 2 (Homo sapiens) (UniProt Q96RR4). Kind of experiment: Inhibition of CAMKK2 at 1 uM. Put shortly:
as §1

The target in experiment [8] is Macrophage colony-stimulating factor 1 receptor (Homo sapiens) (UniProt P07333). The experiment in a line: Inhibition of CSF1R at 1 uM. Put shortly: (§2)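 Single-concentration screen using Ambit Bioscience KINOMEscan technology across a panel of 250–400 kinases. Per-kinase inhibition from this screen was summarized as S(90), the fraction of kinases inhibited by more than 90%.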
Chain of Macrophage colony-stimulating factor 1 receptor (Homo sapiens) (P07333 whole entry): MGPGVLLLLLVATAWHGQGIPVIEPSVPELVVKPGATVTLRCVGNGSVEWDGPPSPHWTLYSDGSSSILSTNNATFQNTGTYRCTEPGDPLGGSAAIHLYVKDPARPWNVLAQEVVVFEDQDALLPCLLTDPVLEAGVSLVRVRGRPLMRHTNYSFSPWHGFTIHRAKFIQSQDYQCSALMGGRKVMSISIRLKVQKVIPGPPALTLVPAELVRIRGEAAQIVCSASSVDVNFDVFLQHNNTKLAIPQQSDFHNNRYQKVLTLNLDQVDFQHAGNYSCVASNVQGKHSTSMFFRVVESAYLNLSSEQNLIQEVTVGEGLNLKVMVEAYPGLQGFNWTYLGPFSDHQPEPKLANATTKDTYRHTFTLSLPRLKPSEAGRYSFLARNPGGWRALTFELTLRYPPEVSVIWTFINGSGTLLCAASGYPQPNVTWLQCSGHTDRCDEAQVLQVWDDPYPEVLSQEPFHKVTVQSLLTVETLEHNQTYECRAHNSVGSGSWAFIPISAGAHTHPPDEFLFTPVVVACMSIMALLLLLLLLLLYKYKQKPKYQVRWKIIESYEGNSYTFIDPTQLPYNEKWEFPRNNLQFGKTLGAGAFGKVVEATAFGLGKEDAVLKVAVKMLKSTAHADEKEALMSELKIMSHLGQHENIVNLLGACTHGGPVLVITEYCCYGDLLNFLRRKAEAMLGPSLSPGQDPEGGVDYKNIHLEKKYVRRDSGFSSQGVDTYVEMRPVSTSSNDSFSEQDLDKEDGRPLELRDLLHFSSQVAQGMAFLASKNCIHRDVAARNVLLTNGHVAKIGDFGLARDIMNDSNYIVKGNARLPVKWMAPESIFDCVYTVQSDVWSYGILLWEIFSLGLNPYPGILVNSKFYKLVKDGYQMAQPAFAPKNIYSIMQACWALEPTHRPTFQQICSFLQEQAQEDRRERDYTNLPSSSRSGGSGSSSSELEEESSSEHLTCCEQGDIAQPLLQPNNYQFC

The target of experiment [9] is T4, Serine/threonine-protein kinase DCLK1 (Homo sapiens) (UniProt O15075).
T4 sequence (whole entry): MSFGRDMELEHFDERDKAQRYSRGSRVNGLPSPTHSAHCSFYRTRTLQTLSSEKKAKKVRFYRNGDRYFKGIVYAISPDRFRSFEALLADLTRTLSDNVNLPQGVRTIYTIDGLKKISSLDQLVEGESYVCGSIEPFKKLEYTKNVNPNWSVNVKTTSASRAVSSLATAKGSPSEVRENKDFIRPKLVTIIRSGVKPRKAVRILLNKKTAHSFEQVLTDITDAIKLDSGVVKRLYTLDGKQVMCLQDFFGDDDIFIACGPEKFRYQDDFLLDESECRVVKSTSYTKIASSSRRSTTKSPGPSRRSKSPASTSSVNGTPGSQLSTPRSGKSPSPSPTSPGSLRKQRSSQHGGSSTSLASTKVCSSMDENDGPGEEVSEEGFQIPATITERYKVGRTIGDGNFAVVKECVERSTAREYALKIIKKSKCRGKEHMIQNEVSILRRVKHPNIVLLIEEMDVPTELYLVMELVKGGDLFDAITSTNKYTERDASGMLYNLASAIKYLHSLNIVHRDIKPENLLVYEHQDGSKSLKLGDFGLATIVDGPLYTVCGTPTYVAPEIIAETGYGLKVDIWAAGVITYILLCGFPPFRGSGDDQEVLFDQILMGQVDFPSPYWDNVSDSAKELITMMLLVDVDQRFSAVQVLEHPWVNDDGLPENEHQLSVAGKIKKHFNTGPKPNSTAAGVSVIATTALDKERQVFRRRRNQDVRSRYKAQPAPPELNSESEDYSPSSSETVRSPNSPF
Kind of experiment: Inhibition of DCAMKL1 at 1 uM.

The target in experiment [10] is Ephrin type-A receptor 2 (Homo sapiens) (UniProt P29317). The experiment in a line: Inhibition of EPHA2 at 1 uM. Put shortly: as §2
Chain of Ephrin type-A receptor 2 (Homo sapiens) (P29317 whole entry): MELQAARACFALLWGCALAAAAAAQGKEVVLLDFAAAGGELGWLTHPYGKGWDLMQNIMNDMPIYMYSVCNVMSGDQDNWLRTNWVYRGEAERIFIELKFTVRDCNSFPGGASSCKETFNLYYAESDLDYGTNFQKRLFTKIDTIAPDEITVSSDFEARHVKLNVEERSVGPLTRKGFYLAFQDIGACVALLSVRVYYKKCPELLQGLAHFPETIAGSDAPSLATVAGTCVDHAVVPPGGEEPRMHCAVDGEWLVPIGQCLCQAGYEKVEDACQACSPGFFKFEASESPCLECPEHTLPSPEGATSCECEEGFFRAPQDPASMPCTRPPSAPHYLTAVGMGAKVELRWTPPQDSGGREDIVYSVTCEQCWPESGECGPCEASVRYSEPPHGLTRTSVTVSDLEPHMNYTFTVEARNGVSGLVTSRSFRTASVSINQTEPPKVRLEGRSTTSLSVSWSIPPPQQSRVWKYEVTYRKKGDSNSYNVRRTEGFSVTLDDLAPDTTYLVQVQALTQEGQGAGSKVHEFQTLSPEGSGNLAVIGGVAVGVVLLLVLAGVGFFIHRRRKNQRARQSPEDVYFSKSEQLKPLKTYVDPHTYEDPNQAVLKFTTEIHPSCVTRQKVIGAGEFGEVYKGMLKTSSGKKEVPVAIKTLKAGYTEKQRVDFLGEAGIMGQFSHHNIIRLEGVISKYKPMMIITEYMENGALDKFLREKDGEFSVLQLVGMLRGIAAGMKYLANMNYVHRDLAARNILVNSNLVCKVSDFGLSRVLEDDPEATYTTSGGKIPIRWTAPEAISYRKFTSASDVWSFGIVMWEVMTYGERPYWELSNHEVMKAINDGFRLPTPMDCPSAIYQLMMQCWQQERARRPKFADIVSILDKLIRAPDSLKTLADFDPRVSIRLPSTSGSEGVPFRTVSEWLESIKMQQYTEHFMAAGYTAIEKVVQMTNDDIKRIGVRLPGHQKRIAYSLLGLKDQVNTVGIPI

Chain of Calcium/calmodulin-dependent protein kinase kinase 2 (Homo sapiens) (Q96RR4 2-588 limits assumed): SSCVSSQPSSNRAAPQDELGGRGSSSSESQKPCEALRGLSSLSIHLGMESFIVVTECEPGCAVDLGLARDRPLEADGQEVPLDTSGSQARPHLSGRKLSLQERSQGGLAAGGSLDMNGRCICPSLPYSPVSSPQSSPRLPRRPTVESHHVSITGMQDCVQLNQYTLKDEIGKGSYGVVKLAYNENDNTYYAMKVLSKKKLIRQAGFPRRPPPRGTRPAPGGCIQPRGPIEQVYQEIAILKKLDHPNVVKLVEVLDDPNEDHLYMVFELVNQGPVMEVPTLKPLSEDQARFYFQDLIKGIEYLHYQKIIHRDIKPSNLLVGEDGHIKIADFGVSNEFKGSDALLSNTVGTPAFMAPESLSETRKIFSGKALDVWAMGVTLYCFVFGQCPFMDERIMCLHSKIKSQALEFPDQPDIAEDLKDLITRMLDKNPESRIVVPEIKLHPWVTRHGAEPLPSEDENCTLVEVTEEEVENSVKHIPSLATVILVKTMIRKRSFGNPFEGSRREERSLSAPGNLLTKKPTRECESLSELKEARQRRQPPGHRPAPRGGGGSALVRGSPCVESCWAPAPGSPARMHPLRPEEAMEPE

Regarding `FC(F)(F)c1ccc(Cl)cc1CN1CCNc2ncc(-c3ccnc(N4CCNCC4)c3)cc21`, the inhibition in experiment [1] was less than 50%; in experiment [2] it was 73%; in experiment [3], less than 50%; in [4], less than 50%; in [5], 88%; in [6], 68%. For the same molecule, the inhibition in experiment [7] was less than 50%; in experiment [8], 99%; in [9], 98%; in [10], less than 50%.

In the case of `CN1CCN(c2ccc(-c3cnc4c(c3)N(Cc3cc(F)ccc3F)CCN4)cn2)CC1`, the inhibition in [1] was less than 50%; in experiment [2] it was less than 50%; in experiment [3] it was less than 50%; in experiment [4], less than 50%; in [5], 96%; in [6], less than 50%. Also, the inhibition is less than 50% in [7], less than 50% in experiment [8], 94% in experiment [9] and less than 50% in [10].

With `CN1CCN(c2ccc(-c3cnc4c(c3)N(Cc3cc(Cl)ccc3Cl)CCN4)cn2)CC1`, the inhibition is less than 50% in experiment [1]; less than 50% in [2]; less than 50% in [3]; less than 50% in experiment [4]; 94% in experiment [5]; less than 50% in experiment [6]. Besides, the inhibition in experiment [7] is less than 50%; in experiment [8] it was 88%; in [9], 90%; in [10], less than 50%.

Take `O=C(O)c1ccc(-c2cnc3c(c2)N(Cc2cc(Cl)ccc2C(F)(F)F)CCN3)cc1`: the inhibition in experiment [1] is less than 50%; in [6], 80.2%; in [7], less than 50%; in experiment [8] it was less than 50%; in experiment [10] it was less than 50%.

`CN1CCN(c2ccc(-c3cnc4c(c3)N(Cc3cc(Cl)ccc3C(F)(F)F)CCN4)cn2)CC1`: the inhibition in experiment [1] was less than 50%; in experiment [2], less than 50%; in [3] it was less than 50%; in [4] it was less than 50%; in [5], 92%; in experiment [6], less than 50%. The inhibition in experiment [7] is less than 50%; in experiment [8] it was 88%; in [9] it was 91%; in experiment [10] it was less than 50%.

`COC1CCN(C(=O)c2ccc(-c3cnc4c(c3)N(Cc3cc(Cl)ccc3C(F)(F)F)CCN4)cc2)CC1`: the inhibition is less than 50% in experiment [1]; less than 50% in experiment [4]; less than 50% in [6]; less than 50% in [7]; 74.2% in [8]; less than 50% in [10].

With `O=C(c1ccc(-c2cnc3c(c2)N(Cc2cc(Cl)ccc2C(F)(F)F)CCN3)cc1)N1CCC(N2CCCC2)CC1`, the inhibition in experiment [1] was less than 50%; in [4], less than 50%; in [6], 69.5%; in experiment [7] it was less than 50%; in experiment [8] it was 96.6%; in experiment [10] it was less than 50%.

As for `CN1CCN(c2ccc(-c3cnc4c(c3)N(Cc3c(F)ccc(F)c3Cl)CCN4)cn2)CC1`, the inhibition is less than 50% in experiment [1]; less than 50% in experiment [2]; less than 50% in experiment [3]; less than 50% in experiment [4]; 92% in [5]; less than 50% in [6]. Moreover, the inhibition was less than 50% in experiment [7], 96% in [8], less than 50% in experiment [9] and less than 50% in [10].

For `O=C(c1ccc(-c2cnc3c(c2)N(Cc2cc(Cl)ccc2C(F)(F)F)CCN3)cc1)N1CCCCC1`, the inhibition in experiment [1], in [6], in [7], in [8] and in experiment [10] was less than 50% throughout.

In the case of `CC(=O)N1CCN(c2cc(-c3cnc4c(c3)N(Cc3cc(Cl)ccc3C(F)(F)F)CCN4)ccn2)CC1`, the inhibition in experiment [1] was less than 50%; in experiment [2], less than 50%; in [3] it was less than 50%; in experiment [4], less than 50%; in [5], 90%; in experiment [6], 68%. In addition, the inhibition in [7] is less than 50%; in experiment [8], 93%; in experiment [9], less than 50%; in experiment [10] it was less than 50%.
